Data set [1] in a line: Permeability of the compound at 5 mg/ml after 18 hrs by PAMPA-BBB assay. The class given is ADME. To be noted: in the assay text read “25 ug/ml” for “5 mg/ml”. In short, it runs like this: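 PAMPA-BBB: DMSO stocks (5 mg/mL) diluted 200-fold into universal buffer pH 7.4, giving 25 μg/mL in the donor wells. The filter membrane was coated with porcine brain lipid in dodecane (20 mg/mL), with buffer pH 7.4 as acceptor. Plates stood undisturbed at room temperature for 18 h. Verapamil and theophylline served as high- and low-permeability standards. Pe was calculated by the Faller equation.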

Data set [2] deals with T1, Vasopressin V1b receptor (Homo sapiens, UniProt P47901).
T1 sequence (P47901 whole entry): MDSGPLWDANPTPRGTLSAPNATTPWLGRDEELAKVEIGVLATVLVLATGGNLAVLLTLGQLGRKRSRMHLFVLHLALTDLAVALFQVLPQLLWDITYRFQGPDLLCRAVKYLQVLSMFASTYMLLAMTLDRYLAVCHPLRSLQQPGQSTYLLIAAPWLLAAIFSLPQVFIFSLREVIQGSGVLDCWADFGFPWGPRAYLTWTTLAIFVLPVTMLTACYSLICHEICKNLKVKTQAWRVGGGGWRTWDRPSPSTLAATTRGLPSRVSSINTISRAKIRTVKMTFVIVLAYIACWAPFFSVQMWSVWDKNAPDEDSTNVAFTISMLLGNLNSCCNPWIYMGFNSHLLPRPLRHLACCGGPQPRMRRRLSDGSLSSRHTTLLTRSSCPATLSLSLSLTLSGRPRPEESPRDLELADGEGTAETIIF
Description: Binding affinity to human V1b receptor.

The target in data set [3] is Vasopressin V2 receptor (Homo sapiens, UniProt P30518). The data set can be described thus: Binding affinity to human vasopressin V2 receptor.
Sequence of Vasopressin V2 receptor (P30518 whole entry): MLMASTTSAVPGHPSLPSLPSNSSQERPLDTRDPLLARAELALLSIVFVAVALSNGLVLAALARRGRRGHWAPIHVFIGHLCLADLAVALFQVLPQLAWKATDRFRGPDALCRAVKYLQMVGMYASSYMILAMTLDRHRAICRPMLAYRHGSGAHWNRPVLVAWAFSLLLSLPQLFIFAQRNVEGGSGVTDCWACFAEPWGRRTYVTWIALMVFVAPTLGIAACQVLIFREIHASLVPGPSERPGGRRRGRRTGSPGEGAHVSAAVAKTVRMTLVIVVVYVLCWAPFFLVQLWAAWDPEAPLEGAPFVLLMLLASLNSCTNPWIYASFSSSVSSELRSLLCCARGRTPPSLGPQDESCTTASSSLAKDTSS
The target of data set [4] is Vasopressin V1a receptor (Homo sapiens, UniProt P37288). The data set can be described thus: Displacement of [3H]arginine-vasopressin from human Vasopressin V1a receptor after 30 mins by liquid scintillation counter. Background: Loss of bound radioactivity is the signal in a displacement assay; it reports binding, not function.
Sequence of Vasopressin V1a receptor (P37288 whole entry): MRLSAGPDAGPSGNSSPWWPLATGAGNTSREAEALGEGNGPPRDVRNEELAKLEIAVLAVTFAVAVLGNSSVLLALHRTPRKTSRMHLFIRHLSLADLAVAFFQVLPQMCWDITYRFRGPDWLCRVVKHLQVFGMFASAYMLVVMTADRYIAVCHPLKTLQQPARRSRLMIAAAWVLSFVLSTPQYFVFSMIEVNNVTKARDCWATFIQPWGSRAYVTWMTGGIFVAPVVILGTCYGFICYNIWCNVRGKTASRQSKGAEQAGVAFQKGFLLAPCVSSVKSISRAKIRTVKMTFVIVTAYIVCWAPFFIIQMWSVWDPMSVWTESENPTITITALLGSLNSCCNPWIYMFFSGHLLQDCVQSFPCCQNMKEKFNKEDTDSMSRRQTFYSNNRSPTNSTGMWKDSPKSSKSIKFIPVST
A short description of data set [5]: Permeability of the compound at 25 ug/ml after 18 hrs by PAMPA-BBB assay. For orientation: In PAMPA a lipid-coated filter parts donor from acceptor wells.

SMILES strings stand for the structures. pKi: −log10 of the molar value. Bounds are passed on as bounds.

What is called pKi is the negative decadic logarithm of the Ki, by convention in mol/L. The low end stands for a high Ki, the high end for a low Ki. In data set [1], `C[C@@H](NC(=O)[C@@H](CC(=O)N1CCC(N2CCCCC2)CC1)N1C(=O)[C@@H](N2C(=O)OC[C@@H]2c2ccccc2)[C@H]1/C=C/c1cccc(I)c1)c1ccccc1` yielded a permeability of 2.2 ×10⁻⁶ cm/s. Further, the pKi in data set [2] and in data set [3] was under 6.00 each time.
Consider `C[C@@H](NC(=O)[C@@H](CC(=O)N1CCC(N2CCCCC2)CC1)N1C(=O)[C@@H](N2C(=O)OC[C@@H]2c2ccccc2)[C@H]1/C=C/c1cccc(F)c1)c1ccccc1`, for which the pKi in data set [2] is 5.94; in data set [4], 9.21; in data set [3], under 5.00. The compound also gave a permeability in data set [5] of 5.3 ×10⁻⁶ cm/s.
Regarding `Cc1cccc(/C=C/[C@@H]2[C@H](N3C(=O)OC[C@@H]3c3ccccc3)C(=O)N2[C@H](CC(=O)N2CCC(N3CCCCC3)CC2)C(=O)N[C@H](C)c2ccccc2)c1`, the results for the pKi in data set [2], in data set [4] and in data set [3] were 5.89, 9.20 and under 5.00, respectively. The same compound returned a permeability in data set [5] of 4.5 ×10⁻⁶ cm/s.
